Results as given in paper PMC3475971 (Analytical and Bioanalytical Chemistry, 2012).

Columns and labels:
Format in all cases: binding
[1] = test system: GAK; test: Thermal shift assay; settings: thermal shift assay performed as described in [32]
[2] = target: T1, cyclin G-associated kinase (GAK) (Homo sapiens, UniProt O14976); test: Fragment screening by zonal weak affinity chromatography
T1 sequence (O14976 20-347): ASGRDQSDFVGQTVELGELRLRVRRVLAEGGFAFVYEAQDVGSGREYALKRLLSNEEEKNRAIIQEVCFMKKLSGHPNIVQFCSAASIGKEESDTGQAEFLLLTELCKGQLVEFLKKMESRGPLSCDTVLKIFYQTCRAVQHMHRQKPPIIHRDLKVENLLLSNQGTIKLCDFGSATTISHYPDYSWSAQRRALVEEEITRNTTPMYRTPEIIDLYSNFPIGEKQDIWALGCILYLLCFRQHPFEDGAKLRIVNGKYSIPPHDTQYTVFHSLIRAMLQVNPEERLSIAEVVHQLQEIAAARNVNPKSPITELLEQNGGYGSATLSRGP

[3] = target: T1, cyclin G-associated kinase (GAK); test: Frontal affinity chromatography on GAK capillary column
Outline: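 Human GAK residues 20–347 expressed in E. coli Rosetta (DE3), Ni-NTA and gel-filtration purified, tag removed with TEV protease, then coupled by reductive amination to aldehyde-silica capillary (100 × 0.5 mm). Frontal analysis: 20 mM ammonium acetate pH 6.8, 18 μL/min, 22 °C. Ligand 0.025–0.750 mM, UV 214 nm; DMSO void marker. Saturation moles versus concentration fitted (one-site plus linear nonspecific) for Btot and KD.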

Kd [2] [µM] | Kd [3] [µM] | Compound | increase of melting temperature (ΔTm) of GAK [1] [°C]
– | – | O=c1c(O)c(-c2ccc(O)c(O)c2)oc2cc(O)cc(O)c12 [Quercetin] | 9.4
41 | 63 | Nc1ncnc2c1ncn2[C@@H]1O[C@H](CO)[C@@H](O)[C@H]1O [adenosine] | –
